Columns and labels:
Type in all cases: cell-based
[1] = target: Cyclin-dependent kinase 17 (Homo sapiens) (UniProt Q00537); assay: Inhibition of PCTAIRE2 Lys2 labeling site in human A-375 cells at 5 uM by KiNativ Profiling analysis relative to control
[2] = target: T1, Tyrosine-protein kinase ABL2 (Homo sapiens, UniProt P42684); assay: Inhibition of ARG Lys1 labeling site in human A-375 cells at 5 uM by KiNativ Profiling analysis relative to control
Procedure, shortened: (§1)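 Intact A375 melanoma cells were treated with compound at 5 or 0.5 μM, then lysed. Lysate kinases were labeled with a lysine-reactive ATP or ADP-biotin probe (KiNativ). Inhibition is read as protection of each kinase labeling site from probe labeling.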

[3] = target: Mitogen-activated protein kinase 8 (Homo sapiens, UniProt P45983); assay: Inhibition of JNK1 Lys2 labeling site in human A-375 cells at 0.5 uM by KiNativ Profiling analysis relative to control
[4] = target: T1, Tyrosine-protein kinase ABL2; assay: Inhibition of ARG Lys1 labeling site in human A-375 cells at 0.5 uM by KiNativ Profiling analysis relative to control; procedure, shortened: as §1
[5] = target: Tyrosine-protein kinase Fer (Homo sapiens, UniProt P16591); assay: Inhibition of FER ACT labeling site in human A-375 cells at 0.5 uM by KiNativ Profiling analysis relative to control
[6] = target: T2, Dual specificity mitogen-activated protein kinase kinase 5 (Homo sapiens) (UniProt Q13163); assay: Inhibition of MAP2K5 Lys2 labeling site in human A-375 cells at 0.5 uM by KiNativ Profiling analysis relative to control
T2 sequence (whole entry): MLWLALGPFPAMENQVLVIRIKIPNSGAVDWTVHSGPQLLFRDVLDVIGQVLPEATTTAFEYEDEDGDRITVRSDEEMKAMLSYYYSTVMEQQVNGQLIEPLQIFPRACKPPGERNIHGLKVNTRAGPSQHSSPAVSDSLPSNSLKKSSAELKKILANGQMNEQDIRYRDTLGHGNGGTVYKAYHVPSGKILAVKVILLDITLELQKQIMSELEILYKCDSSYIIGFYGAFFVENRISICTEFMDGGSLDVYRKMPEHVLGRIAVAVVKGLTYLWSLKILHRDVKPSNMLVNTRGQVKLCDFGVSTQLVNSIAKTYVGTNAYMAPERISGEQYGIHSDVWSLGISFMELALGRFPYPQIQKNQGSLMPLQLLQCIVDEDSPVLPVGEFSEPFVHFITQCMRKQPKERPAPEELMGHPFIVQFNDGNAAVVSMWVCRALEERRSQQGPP

[7] = target: Serine/threonine-protein kinase Nek7 (Homo sapiens) (UniProt Q8TDX7); assay: Inhibition of NEK7 Lys1 labeling site in human A-375 cells at 0.5 uM by KiNativ Profiling analysis relative to control
[8] = target: T3, Phosphatidylinositol 5-phosphate 4-kinase type-2 gamma (Homo sapiens) (UniProt Q8TBX8); assay: Inhibition of PIP4K2C ATP labeling site harbouring VKELPTLKDMDFLNK in human A-375 cells at 0.5 uM by KiNativ Profiling analysis relative to control
T3 sequence (whole entry): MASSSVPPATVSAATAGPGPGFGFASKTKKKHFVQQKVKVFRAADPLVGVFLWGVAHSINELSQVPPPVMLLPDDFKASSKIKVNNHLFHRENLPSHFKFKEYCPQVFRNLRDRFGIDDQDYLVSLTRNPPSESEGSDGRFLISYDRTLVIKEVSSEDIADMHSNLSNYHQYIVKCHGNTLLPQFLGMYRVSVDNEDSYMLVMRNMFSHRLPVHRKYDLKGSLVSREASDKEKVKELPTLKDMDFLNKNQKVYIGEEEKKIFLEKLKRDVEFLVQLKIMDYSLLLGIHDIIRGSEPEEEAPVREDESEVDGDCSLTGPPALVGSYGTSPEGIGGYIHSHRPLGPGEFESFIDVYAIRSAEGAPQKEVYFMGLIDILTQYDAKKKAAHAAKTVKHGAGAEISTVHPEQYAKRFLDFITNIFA
Procedure, shortened: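 Live A375 melanoma cells were treated with compound at 5 or 0.5 μM, then lysed. Lysates were labeled with a lysine-reactive ATP or ADP-biotin probe. Read-out was the compound's protection of kinase labeling sites from probe labeling (KiNativ).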

[9] = target: T4, Serine/threonine-protein kinase ULK3 (Homo sapiens) (UniProt Q6PHR2); assay: Inhibition of ULK3 Lys2 labeling site in human A-375 cells at 0.5 uM by KiNativ Profiling analysis relative to control
T4 sequence (whole entry): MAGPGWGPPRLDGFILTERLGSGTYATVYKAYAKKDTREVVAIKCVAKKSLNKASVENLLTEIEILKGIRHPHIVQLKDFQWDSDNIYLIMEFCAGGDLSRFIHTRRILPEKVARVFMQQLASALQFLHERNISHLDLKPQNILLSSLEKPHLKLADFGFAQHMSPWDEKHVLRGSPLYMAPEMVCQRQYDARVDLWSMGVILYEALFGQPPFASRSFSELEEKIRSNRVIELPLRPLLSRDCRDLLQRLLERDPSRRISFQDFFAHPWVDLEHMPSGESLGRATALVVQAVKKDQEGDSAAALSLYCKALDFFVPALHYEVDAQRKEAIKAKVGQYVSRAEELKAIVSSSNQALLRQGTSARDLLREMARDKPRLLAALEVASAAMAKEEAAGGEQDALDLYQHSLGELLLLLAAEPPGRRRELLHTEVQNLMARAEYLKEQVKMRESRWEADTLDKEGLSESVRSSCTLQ

[10] = target: RAC-beta serine/threonine-protein kinase (Homo sapiens) (UniProt P31751); assay: Inhibition of AKT2 ATP Loop labeling site in human A-375 cells at 0.05 uM by KiNativ Profiling analysis relative to control
[11] = target: Casein kinase I isoform epsilon (Homo sapiens) (UniProt P49674); assay: Inhibition of CK1epsilon Lys2 labeling site in human A-375 cells at 0.05 uM by KiNativ Profiling analysis relative to control
[12] = target: Mitogen-activated protein kinase 9 (Homo sapiens, UniProt P45984); assay: Inhibition of JNK2 Lys2 labeling site in human A-375 cells at 0.05 uM by KiNativ Profiling analysis relative to control
Chain of Mitogen-activated protein kinase 9 (P45984 whole entry, looked up): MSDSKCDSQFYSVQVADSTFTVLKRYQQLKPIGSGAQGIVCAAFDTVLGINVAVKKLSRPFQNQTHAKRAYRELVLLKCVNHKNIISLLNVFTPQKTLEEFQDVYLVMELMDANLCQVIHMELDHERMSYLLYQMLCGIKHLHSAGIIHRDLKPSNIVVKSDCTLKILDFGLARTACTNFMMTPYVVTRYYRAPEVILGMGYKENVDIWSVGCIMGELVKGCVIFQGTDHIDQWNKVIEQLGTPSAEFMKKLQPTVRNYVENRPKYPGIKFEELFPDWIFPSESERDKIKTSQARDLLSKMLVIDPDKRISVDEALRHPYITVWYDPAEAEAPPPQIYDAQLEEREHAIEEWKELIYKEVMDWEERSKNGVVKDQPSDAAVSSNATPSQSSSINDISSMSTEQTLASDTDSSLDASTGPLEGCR

T1 sequence (P42684 whole entry): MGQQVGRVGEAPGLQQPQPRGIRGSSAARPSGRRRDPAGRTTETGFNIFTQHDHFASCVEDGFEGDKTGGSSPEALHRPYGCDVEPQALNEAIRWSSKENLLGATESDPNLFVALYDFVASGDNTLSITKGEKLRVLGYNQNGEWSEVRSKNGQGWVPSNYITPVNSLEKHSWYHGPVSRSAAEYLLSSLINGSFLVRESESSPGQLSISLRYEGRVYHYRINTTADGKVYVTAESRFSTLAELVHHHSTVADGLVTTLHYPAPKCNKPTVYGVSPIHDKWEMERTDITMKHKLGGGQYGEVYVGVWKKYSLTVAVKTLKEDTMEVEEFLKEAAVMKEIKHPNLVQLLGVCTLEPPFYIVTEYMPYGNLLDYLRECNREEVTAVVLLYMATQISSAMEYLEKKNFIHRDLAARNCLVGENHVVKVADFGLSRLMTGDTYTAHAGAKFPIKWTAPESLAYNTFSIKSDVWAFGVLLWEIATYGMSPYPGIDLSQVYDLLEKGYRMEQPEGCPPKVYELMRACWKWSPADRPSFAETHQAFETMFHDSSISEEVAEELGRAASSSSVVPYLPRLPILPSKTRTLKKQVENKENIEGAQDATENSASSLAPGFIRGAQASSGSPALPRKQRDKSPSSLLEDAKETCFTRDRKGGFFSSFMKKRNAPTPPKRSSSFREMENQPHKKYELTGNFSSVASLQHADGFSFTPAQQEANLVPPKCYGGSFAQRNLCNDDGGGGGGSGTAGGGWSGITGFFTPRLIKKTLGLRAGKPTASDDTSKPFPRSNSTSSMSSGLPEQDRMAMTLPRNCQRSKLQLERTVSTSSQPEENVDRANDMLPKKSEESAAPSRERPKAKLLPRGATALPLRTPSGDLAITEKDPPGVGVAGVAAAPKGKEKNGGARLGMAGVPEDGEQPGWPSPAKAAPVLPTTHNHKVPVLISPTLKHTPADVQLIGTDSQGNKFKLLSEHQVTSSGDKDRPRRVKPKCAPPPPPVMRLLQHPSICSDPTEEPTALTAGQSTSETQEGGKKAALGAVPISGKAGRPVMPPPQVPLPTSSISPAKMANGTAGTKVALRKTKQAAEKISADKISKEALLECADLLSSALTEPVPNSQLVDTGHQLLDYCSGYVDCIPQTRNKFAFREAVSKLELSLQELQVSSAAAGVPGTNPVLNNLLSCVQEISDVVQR
Chain of Mitogen-activated protein kinase 8 (P45983 whole entry): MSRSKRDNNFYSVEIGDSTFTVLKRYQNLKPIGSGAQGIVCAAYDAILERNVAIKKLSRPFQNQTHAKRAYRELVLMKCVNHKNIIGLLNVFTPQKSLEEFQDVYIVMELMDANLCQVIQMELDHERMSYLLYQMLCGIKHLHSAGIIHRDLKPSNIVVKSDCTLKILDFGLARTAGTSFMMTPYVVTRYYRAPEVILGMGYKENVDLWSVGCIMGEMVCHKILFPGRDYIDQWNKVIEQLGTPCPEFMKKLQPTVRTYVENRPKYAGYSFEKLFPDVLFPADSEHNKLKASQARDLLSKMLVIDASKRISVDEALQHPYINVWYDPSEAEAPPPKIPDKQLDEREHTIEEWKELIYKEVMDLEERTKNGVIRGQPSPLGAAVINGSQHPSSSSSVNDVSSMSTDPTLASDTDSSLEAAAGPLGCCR
Chain of Tyrosine-protein kinase Fer (P16591 whole entry, looked up): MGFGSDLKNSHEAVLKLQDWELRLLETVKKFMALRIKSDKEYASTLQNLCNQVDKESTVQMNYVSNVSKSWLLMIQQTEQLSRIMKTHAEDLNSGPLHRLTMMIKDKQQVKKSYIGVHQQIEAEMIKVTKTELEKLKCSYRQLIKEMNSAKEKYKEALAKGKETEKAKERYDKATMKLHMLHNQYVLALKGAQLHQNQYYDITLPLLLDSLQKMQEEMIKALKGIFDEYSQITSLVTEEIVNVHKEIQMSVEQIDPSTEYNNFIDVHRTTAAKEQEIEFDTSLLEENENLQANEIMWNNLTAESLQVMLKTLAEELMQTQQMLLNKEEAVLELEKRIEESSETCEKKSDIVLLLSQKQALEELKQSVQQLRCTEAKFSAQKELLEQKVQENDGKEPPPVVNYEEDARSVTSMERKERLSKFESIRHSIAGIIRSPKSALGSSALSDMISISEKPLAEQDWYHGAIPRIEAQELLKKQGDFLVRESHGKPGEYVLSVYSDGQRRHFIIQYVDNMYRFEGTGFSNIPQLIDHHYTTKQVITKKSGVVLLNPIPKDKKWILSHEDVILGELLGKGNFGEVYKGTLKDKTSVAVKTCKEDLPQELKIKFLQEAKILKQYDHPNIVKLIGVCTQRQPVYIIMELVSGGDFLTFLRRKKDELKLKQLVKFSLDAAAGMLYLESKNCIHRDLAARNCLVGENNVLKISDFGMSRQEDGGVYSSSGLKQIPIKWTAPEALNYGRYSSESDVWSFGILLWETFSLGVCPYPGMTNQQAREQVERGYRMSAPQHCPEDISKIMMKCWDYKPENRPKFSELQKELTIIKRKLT
Chain of Casein kinase I isoform epsilon (Homo sapiens) (P49674 whole entry, looked up, canonical isoform): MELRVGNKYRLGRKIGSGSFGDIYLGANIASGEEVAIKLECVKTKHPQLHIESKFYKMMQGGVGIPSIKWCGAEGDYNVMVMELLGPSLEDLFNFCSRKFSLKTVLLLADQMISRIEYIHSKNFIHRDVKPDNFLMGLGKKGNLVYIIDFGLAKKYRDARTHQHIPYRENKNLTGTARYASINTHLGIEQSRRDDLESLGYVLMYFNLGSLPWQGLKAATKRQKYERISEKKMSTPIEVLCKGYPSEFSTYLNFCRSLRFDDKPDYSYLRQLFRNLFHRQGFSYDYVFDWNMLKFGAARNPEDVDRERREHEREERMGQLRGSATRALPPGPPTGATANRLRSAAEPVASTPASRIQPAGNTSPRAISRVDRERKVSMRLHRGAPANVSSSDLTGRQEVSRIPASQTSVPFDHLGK
Chain of Serine/threonine-protein kinase Nek7 (Homo sapiens) (Q8TDX7 whole entry, looked up): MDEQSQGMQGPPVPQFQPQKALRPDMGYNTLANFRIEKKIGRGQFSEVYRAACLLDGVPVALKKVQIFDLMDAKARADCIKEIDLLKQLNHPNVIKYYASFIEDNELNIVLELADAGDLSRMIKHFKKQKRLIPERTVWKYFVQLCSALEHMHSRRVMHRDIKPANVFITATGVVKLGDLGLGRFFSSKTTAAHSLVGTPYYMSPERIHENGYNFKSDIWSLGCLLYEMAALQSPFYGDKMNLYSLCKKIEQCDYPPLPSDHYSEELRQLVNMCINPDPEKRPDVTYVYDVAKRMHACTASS
Chain of RAC-beta serine/threonine-protein kinase (Homo sapiens) (P31751 whole entry, canonical isoform): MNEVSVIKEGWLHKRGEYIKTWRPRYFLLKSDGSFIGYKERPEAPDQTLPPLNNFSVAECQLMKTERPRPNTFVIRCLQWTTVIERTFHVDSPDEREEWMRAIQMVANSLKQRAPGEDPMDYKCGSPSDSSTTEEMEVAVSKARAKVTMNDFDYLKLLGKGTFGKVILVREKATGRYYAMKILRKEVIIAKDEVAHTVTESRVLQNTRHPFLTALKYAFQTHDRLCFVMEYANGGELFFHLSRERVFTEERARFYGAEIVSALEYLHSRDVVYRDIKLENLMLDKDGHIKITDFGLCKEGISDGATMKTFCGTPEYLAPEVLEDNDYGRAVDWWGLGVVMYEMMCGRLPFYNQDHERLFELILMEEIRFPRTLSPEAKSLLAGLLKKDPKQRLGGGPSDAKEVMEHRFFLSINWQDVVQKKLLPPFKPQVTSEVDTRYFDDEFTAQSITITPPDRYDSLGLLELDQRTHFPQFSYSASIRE
Chain of Cyclin-dependent kinase 17 (Homo sapiens) (Q00537 whole entry, looked up): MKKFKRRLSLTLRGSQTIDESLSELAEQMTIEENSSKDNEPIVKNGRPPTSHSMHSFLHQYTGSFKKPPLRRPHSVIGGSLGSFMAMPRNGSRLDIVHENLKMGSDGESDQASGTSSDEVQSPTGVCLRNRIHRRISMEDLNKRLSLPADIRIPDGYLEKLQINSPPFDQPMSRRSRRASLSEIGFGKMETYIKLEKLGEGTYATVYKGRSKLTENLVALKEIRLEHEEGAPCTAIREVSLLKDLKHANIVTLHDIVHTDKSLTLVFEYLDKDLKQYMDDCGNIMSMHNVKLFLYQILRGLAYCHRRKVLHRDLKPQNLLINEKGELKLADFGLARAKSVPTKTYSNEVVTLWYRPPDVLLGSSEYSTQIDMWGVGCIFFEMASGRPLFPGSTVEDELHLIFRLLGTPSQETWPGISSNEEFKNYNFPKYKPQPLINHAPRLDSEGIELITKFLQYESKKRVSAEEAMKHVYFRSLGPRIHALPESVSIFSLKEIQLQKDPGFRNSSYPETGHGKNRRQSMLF

| Compound | inhibition [1] [%] | inhibition [2] [%] | inhibition [3] [%] | inhibition [4] [%] | inhibition [5] [%] | inhibition [6] [%] | inhibition [7] [%] | inhibition [8] [%] | inhibition [9] [%] | inhibition [10] [%] | inhibition [11] [%] | inhibition [12] [%] |
| --- | --- | --- | --- | --- | --- | --- | --- | --- | --- | --- | --- | --- |
| CCN1CCN(Cc2ccc(NC(=O)c3ccc(C)c(Oc4ccnc5[nH]ccc45)c3)cc2C(F)(F)F)CC1 | 87 | 86.8 | 73.7 | 85.5 | 88 | 16.2 | -0.5 | 3.2 | -2.5 | -3.9 | -0.7 | 50.3 |
| CCN1CCN(Cc2ccc(NC(=O)c3ccc(C)c(/C=C/c4cnc5[nH]ccc5c4OC)c3)cc2C(F)(F)F)CC1 | 27.8 | > 90 | 40.6 | > 90 | -10 | 26.1 | 7.8 | -5.8 | 8.5 | 20.9 | -9.6 | 23.9 |

From ChEMBL document CHEMBL5696442, “Discovery of type II inhibitors of TGFβ-activated kinase 1 (TAK1) and mitogen-activated protein kinase kinase kinase kinase 2 (MAP4K2)” (J Med Chem, 2015)
